Source: PubChem BioAssay
The list is not random: actives were taken first. Their share in the collection is about 1.5%.
aDG glyco act = activators of alpha-DG glycosylation, primary screen, uHTS, Pro5-aDG cells, AlphaScreen | alpha-DG glycosylation AlphaScreen (IIH6); 0% Pro5, 100% B10-LARGE cell signal | activation, % at 10 µM | actives 0.22% (n = 360,000) | AID 624168, 2012;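 active = activation of at least 8% versus controls, or a plate z-score of at least 8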;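 note: Pro5 are CHO cells carrying HIG-tagged alpha-DG that lacks glycosylation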
CSN inh = inhibitors of CSN-mediated cullin deneddylation, primary screen, biochemical, fluorescence polarization, uHTS | Purified CSN, SCF-Nedd8-OG deneddylation | inhibition, % at 12.5 µM | actives 0.38% (n = 360,000);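 active = pattern-corrected inhibition above about 35%, with an unprinted fluorescence ratio check between 0.5 and 1.5, limit read from the data, passing the limit was not always enough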;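 note: 0% = enzyme with substrate and 100% = substrate without enzyme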
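assay system = purified human Csn5 enzyme expressed in HEK293T cells | amount = 0.24 nM enzyme | buffer or medium = Tris/NaCl/DTT buffer, pH 7.5 | reagent = 10 nM SCFSkp2-Nedd8OG | compound = one concentration, 12.5 µM, 0.25% DMSO | times = 90 min reaction at room temperature | signal = FP | read-out basis = % inhibition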
HNF4A DNA FP = change in binding of human HNF4A to DNA, primary screen, biochemical, fluorescence polarization, FITC-DNA | actives 0.3% (n = 360,000) | 1 h | activity change, % at 10 µM | Hepatocyte nuclear factor 4-alpha (Homo sapiens), P41235; in the data active = activity change above about 30%, passing the limit was not always enough
Target sequence (P41235 whole entry, looked up): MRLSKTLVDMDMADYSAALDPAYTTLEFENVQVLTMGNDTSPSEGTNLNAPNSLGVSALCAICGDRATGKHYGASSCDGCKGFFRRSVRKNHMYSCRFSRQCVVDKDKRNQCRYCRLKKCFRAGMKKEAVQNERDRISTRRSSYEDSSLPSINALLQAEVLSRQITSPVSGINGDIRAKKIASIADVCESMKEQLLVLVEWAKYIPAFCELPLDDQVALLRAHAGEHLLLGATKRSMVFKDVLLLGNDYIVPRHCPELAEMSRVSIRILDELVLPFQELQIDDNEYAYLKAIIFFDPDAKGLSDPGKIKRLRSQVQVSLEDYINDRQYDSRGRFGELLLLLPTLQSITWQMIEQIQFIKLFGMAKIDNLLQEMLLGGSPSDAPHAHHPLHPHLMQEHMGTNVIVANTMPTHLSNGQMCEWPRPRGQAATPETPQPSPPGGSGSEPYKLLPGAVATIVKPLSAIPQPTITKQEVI
Rev-erbA mod = modulators of Rev-erb alpha DNA binding, primary screen, biochemical, FITC-DNA, fluorescence polarization, uHTS | Nuclear receptor subfamily 1 group D member 1 (Homo sapiens), P20393 | Rev-erbα–FITC-DNA binding, 90 min | activity, % at 10 µM | actives 0.79% (n = 370,000);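 active = activity above about 14%, limit read from the data; passing the limit was not always enough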;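 note: 0% = DMSO wells with 35 nM protein and 100% = DMSO wells with 750 nM protein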
NR1D1 mod conf = modulators of Rev-erb alpha DNA binding, confirmation, biochemical, FITC-DNA, fluorescence polarization, single point; 90 min; actives 61% (n = 3,000); activation, % at 25 µM; shares compounds with Rev-erbA mod;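 active = activation at or above a set limit, or at least 3 SD above the negative control mean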;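 note: 0% = 35 nM protein with DMSO and 100% = 750 nM protein high control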
RORg counter = modulation of RORgamma DNA binding, dose response, counter-screen for Rev-erb alpha modulator project, biochemical, fluorescence polarization, FITC-DNA. shares compounds with Rev-erbA mod. purified RORgamma protein-FITC-DNA binding. IC50, µM. actives 8% (n = 910);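 active = Compounds whose fitted half-maximal concentration for disrupting protein-DNA binding is below 10 micromolar; the record names Rev-erb in its text, so the target is in doubt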
* = called active by the depositor.

Screening CCNC(=O)Nc1ccc2c(c1)C(=O)N(C)[C@H]1CC[C@H](CC(=O)N[C@H](C)c3ccccc3)O[C@@H]1CO2 returned Rev-erbA mod 80.0*, NR1D1 mod conf 55.2* and RORg counter >40.
COc1ccc(C(=O)Nc2ccccc2C(=O)NC(Cc2ccc(O)cc2)C(=O)NNC(=O)c2ccccc2Cl)cc1 (stereo not drawn) was read as aDG glyco act -0.2, CSN inh 6.6, HNF4A DNA FP 1.6, Rev-erbA mod 24.2* and NR1D1 mod conf 18.6*.
Cc1cc2cc(C#N)c(SCC(=O)Nc3nonc3C)nc2cc1C was read as aDG glyco act 0.0, CSN inh 7.6, HNF4A DNA FP 8.3, Rev-erbA mod 20.4*, NR1D1 mod conf 33.3* and RORg counter inactive.
COc1ccc(-c2nc(N)ncc2Oc2ccccc2Br)c(O)c1 was read as aDG glyco act 0.0, CSN inh -5.1, HNF4A DNA FP 2.3, Rev-erbA mod 103.6*, NR1D1 mod conf 80.5* and RORg counter >40.
For COC(=O)C1CN(Cc2cn(Cc3ccc(OC)cc3)nn2)CCS(=O)(=O)N1Cc1ccc(OC)cc1 (stereo not drawn) the results were Rev-erbA mod -1.5.
C=CCN1C(=O)[C@@H](CC(=O)NCCCN2CCCC2=O)[C@]2(C(=O)OC)CCCCC=C12 was read as Rev-erbA mod 5.5.
Screening C=CCn1c(COc2ccc(C)cc2)nnc1SCc1ccc([N+](=O)[O-])cc1 returned Rev-erbA mod -4.6.
For O=C(Nc1ccc(Cl)c(Cl)c1)C1CCCN(c2nnc(-n3cccc3)s2)C1 (stereo not drawn) the results were Rev-erbA mod -0.2.
`Cc1ccc(NC(=O)CSc2nnc(CNC(=O)c3ccco3)n2C)cc1` gave aDG glyco act -0.1, CSN inh -3.1, HNF4A DNA FP 4.0 and Rev-erbA mod 0.8.
Screening O=C(CN1C(=O)c2cccc3cccc1c23)N1CCN(c2cccc(Cl)c2)CC1 returned aDG glyco act 0.0, CSN inh -4.0, HNF4A DNA FP -2.5, Rev-erbA mod 49.4* and NR1D1 mod conf 27.1*.
`COc1ccc(C=Nn2c(-c3ccc(F)cc3)n[nH]c2=S)cc1OCc1ccccc1` gave Rev-erbA mod -3.6.
`COc1ccc2cc(C(=O)NCc3ccccc3)c(=O)oc2c1` gave aDG glyco act 0.1, CSN inh -1.0, HNF4A DNA FP -0.1, Rev-erbA mod 40.2* and NR1D1 mod conf 11.2.
CNc1c2cccc(C)c2nc2c(C(=O)NCCN(C)C)cccc12 was read as aDG glyco act -0.4, CSN inh -42.7, HNF4A DNA FP -126.4, Rev-erbA mod 14.8* and NR1D1 mod conf 8.0.
For Cc1ccc2nc(NCCc3ccc(Cl)cc3)c3nncn3c2c1 the results were aDG glyco act 0.0, CSN inh -1.1, HNF4A DNA FP 3.8, Rev-erbA mod 28.0* and NR1D1 mod conf 8.4.
Screening CC(=O)c1ccc(Oc2ccc(C(C)=O)cc2)cc1 returned aDG glyco act 0.0, CSN inh 1.4, HNF4A DNA FP 0.2 and Rev-erbA mod -2.1.
`CCCCCCc1cc2cc(C(=O)Nc3ccccc3)c(=O)oc2cc1O` gave aDG glyco act -0.3, CSN inh 0.5, HNF4A DNA FP 2.6, Rev-erbA mod 90.8*, NR1D1 mod conf 43.2* and RORg counter 6.34*.
For C=CCN(CC#CC(=C)C)Cc1ccc(OC)cc1OC the results were Rev-erbA mod -3.6.
CC(C)(CO)[C@@H](O)C(=O)NCCCC(=O)O was read as Rev-erbA mod 4.5.
For Cc1nn(C)c(C)c1/C=C/C(=O)O the results were aDG glyco act -0.1, CSN inh -7.1, HNF4A DNA FP 1.3 and Rev-erbA mod -1.7.
`COc1ccc(OC)c(C2NC(=O)c3sc(=S)n(-c4ccccc4)c3N2)c1` (stereo not drawn) gave aDG glyco act 0.1, CSN inh 4.6, HNF4A DNA FP 4.4, Rev-erbA mod 38.9* and NR1D1 mod conf 15.0.
Screening O=C(NCC1COc2ccccc2O1)c1ccc(NC(=O)c2cccc(F)c2F)cc1 (stereo not drawn) returned Rev-erbA mod -4.2.
